Laboratory results taken from ChEMBL document CHEMBL4428066, “Small Molecule Reversible Inhibitors of Bruton's Tyrosine Kinase (BTK): Structure-Activity Relationships Leading to the Identification of 7-(2-Hydroxypropan-2-yl)-4-[2-methyl-3-(4-oxo-3,4-dihydroquinazolin-3-yl)phenyl]-9H-carbazole-1-carboxamide (BMS-935177)” (J Med Chem, 2016).
Calls of active or inactive are those of the source. The rule behind the calls is not given here.

Columns and labels:
[1] = Tmax in Beagle dog plasma at 2 mg/kg, administered through oral gavage after 0.25 to 48 hrs by LC/MS/MS analysis; type: ADME, organism-based, Canis lupus familiaris
[2] = molecular target: Tyrosine-protein kinase ITK/TSK (Homo sapiens, UniProt Q08881); experiment: Inhibition of partial length human ITK expressed in bacterial system
Chain of Tyrosine-protein kinase ITK/TSK (Q08881 whole entry): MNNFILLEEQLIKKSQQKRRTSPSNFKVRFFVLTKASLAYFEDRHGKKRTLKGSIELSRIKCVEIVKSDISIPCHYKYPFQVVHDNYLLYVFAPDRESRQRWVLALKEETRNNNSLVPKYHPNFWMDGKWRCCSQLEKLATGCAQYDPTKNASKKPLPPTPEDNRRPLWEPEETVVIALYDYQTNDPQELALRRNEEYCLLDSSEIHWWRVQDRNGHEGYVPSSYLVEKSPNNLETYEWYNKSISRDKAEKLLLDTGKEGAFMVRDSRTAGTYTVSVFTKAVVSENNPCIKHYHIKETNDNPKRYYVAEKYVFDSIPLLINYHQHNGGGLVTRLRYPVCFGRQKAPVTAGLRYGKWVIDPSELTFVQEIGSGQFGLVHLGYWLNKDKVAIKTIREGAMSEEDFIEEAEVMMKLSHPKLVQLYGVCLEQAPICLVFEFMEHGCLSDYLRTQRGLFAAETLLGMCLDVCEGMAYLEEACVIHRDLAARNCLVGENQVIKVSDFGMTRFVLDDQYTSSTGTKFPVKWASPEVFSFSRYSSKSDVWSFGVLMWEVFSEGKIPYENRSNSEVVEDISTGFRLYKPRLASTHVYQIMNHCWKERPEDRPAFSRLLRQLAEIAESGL

[3] = tested on: Mus musculus; experiment: Antiarthritic activity in DBA/1 mouse model of collagen-induced arthritis inflammation assessed reduction in disease severity at 10 mg/kg, po dosing daily starting on day of primary immunization; type: functional; set-up: scale not given: the % may be the effect or the level left
[4] = Cmax in Sprague-Dawley rat plasma at 5 mg/kg, administered through oral gavage by LC/MS/MS analysis; type: ADME, organism-based; set-up: dose 5 mg/kg, route oral
[5] = molecular target: Tyrosine-protein kinase Blk (Homo sapiens, UniProt P51451); experiment: Inhibition of BLK (unknown origin) expressed in bacterial system
Chain of Tyrosine-protein kinase Blk (P51451 whole entry): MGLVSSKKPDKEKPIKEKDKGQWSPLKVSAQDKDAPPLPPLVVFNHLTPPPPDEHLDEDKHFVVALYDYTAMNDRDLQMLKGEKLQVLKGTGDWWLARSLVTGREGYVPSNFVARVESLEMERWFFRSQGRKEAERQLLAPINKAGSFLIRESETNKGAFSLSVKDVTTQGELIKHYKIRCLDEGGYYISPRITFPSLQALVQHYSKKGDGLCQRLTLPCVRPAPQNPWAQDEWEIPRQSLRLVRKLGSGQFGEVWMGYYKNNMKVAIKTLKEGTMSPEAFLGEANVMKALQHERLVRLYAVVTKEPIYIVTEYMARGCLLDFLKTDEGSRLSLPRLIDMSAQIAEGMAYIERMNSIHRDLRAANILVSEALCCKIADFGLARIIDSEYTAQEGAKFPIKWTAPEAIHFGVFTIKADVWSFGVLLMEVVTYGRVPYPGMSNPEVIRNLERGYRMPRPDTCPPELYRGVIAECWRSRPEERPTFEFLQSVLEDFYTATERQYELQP

[6] = tested on: Mus musculus; experiment: Time required for plasma concentration to reach above in vitro BCR/IgM/IgG-stimulated CD69 expression mouse whole blood IC50 in DBA/1 mouse CIA model at 10 mg/kg administered daily through oral gavage starting on day of primary immunization; type: ADME, organism-based; conditions: in vivo
[7] = molecular target: Tyrosine-protein kinase BTK (Mus musculus, UniProt P35991); experiment: Inhibition of BTK in mouse whole blood assessed as suppression of BCR/anti-IgM stimulated CD69 surface expression on B cells after 18 hrs by FACS analysis; type: tissue-based
Chain of Tyrosine-protein kinase BTK (P35991 whole entry): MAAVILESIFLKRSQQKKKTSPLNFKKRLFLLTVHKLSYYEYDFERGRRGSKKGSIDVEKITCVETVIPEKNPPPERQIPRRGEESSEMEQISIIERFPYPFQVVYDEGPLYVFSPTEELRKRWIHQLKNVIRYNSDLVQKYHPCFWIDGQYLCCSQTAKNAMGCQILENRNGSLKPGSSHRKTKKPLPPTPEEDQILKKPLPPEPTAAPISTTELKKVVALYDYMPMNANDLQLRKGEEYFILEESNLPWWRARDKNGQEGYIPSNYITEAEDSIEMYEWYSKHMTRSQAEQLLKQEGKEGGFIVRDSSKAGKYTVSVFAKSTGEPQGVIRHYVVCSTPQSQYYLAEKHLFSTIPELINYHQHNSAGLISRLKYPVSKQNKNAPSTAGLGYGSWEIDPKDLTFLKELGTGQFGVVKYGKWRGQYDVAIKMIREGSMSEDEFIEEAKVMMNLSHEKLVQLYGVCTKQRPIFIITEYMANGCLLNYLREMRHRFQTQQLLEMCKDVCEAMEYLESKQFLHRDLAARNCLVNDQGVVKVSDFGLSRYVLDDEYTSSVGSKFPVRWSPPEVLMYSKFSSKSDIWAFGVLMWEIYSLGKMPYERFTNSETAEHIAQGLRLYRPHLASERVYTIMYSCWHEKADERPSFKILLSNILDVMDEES
Outline: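 Mouse whole blood stimulated through the BCR; CD69 on the B-cell surface read by FACS with gating on B cells. IC50 reported as mean ± standard deviation of three determinations.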

[8] = AUC (0 to 24 hrs) in Balb/C mouse at 10 mg/kg, po; type: ADME, organism-based; set-up: time < 24 hr, dose 10 mg/kg, route oral; conditions: in vivo
Outline: (§1)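 Male Balb/C mice dosed orally once at 10 mg/kg in PEG300/TPGS/ethanol (90/5/5 v/v/v).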

[9] = Volume of distribution in steady state in Sprague-Dawley rat at 2 mg/kg, iv through bolus administration by LC/MS/MS analysis; type: ADME, organism-based; conditions: in vivo, read-out: Vdss
[10] = tested on: Mus musculus; experiment: Time required for plasma concentration to reach above in vitro BCR-stimulated CD69 expression IC50 in Balb/C mouse KLH antibody response model at 5 to 45 mg/kg, po qd for 14 days; type: ADME, organism-based; conditions: in vivo, 336 h
[11] = Plasma clearance in Beagle dog at 2 mg/kg, iv through bolus administration after 0.167 to 48 hrs by LC/MS/MS analysis; type: ADME, organism-based, Canis lupus familiaris
[12] = tested on: Mus musculus; experiment: Time required for plasma concentration to reach above in vitro BCR/IgM/IgG-stimulated CD69 expression mouse whole blood IC50 in DBA/1 mouse CIA model at 20 mg/kg administered daily through oral gavage starting on day of primary immunization; type: ADME, organism-based; conditions: in vivo
[13] = tested on: Mus musculus; experiment: Antiarthritic activity in DBA/1 mouse model of collagen-induced arthritis inflammation assessed reduction in disease severity dosed daily and orally beginning on day of primary immunization; type: functional, organism-based
[14] = Cmax in cynomolgus monkey plasma at 2 mg/kg, administered through oral gavage after 0.25 to 48 hrs by LC/MS/MS analysis; type: ADME, organism-based, Macaca fascicularis; set-up: dose 2 mg/kg, route oral
[15] = tested on: Mus musculus; experiment: Antiarthritic activity in DBA/1 mouse model of collagen-induced arthritis inflammation assessed as presence of presence of recognizable small individual bones at foot and ankle at 20 mg/kg, po dosed daily beginning on day of primary immunization by microcomputed tomography imaging analysis; type: functional, organism-based
[16] = molecular target: Cytochrome P450 2C8 (Homo sapiens, UniProt P10632); experiment: Inhibition of human liver microsomes CYP2C8 after 30 mins in presence of NADPH; type: ADME
Chain of Cytochrome P450 2C8 (P10632 whole entry): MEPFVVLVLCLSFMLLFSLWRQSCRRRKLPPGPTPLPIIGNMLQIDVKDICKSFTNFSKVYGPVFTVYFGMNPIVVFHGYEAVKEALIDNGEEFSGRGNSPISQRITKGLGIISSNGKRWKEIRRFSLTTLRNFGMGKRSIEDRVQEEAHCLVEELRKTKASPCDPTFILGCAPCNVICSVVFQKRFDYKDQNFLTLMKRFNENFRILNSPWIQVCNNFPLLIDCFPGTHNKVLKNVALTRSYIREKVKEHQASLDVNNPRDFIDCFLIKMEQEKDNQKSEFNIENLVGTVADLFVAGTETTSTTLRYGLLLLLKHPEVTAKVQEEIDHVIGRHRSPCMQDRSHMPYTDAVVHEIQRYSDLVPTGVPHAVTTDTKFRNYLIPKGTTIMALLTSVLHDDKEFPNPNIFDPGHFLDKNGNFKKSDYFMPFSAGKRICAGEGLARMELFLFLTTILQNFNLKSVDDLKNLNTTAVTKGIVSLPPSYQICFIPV

[17] = tested on: Mus musculus; experiment: Antiarthritic activity in DBA/1 mouse model of collagen-induced arthritis inflammation assessed as inhibition of inflammation dosed daily and orally beginning on day of primary immunization by H and E staining based microscopy; type: functional, organism-based
[18] = Half life in Sprague-Dawley rat plasma at 2 mg/kg, iv through bolus administration by LC/MS/MS analysis; type: ADME, organism-based
[19] = tested on: Mus musculus; experiment: Decrease in anti-KLH IgM titers in chronic Balb/C mouse KLH antibody response model at 5 to 45 mg/kg, po qd administered through oral gavage after 14 days by ELISA; type: functional, organism-based
Outline: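 Chronic KLH challenge model in mice with compound given by mouth. Anti-KLH IgM appears in the first week after challenge. Switching to IgG anti-KLH is evident by day 14.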

[20] = Cmax in Balb/C mouse at 10 mg/kg, po; type: ADME, organism-based; set-up: dose 10 mg/kg, route oral; conditions: in vivo; outline: as §1
[21] = molecular target: Cytochrome P450 2C9 (Homo sapiens, UniProt P11712); experiment: Inhibition of human liver microsomes CYP2C9 after 30 mins in presence of NADPH; type: ADME
Chain of Cytochrome P450 2C9 (P11712 whole entry): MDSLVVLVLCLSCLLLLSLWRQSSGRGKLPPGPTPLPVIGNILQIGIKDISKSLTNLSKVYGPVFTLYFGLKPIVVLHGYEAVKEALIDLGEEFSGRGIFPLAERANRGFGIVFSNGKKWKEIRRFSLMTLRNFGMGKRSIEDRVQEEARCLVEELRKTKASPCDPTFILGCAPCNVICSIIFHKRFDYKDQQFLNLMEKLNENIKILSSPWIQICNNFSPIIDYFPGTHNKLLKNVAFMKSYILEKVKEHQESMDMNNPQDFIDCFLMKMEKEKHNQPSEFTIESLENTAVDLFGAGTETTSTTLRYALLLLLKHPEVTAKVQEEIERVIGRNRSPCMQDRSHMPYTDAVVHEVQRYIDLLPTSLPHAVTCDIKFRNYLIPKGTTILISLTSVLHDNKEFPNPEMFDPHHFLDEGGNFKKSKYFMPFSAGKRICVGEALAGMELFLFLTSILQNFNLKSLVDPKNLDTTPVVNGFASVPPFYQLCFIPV

[22] = molecular target: Tyrosine-protein kinase Lyn (Homo sapiens, UniProt P07948); experiment: Inhibition of partial length human LYN expressed in bacterial system
Chain of Tyrosine-protein kinase Lyn (P07948 whole entry): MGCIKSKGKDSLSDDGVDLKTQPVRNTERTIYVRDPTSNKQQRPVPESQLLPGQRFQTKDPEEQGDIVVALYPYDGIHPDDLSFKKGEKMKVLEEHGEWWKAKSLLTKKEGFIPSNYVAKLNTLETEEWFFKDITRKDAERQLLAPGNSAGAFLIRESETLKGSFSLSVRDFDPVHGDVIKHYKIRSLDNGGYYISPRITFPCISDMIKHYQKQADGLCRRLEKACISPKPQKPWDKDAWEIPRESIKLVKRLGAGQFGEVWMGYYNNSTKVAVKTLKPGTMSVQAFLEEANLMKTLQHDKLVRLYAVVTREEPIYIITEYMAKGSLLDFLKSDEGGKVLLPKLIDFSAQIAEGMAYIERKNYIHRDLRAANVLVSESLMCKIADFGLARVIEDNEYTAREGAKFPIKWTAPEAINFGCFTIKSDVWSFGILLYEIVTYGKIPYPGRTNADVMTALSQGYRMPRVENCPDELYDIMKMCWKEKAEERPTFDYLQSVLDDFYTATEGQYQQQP

[23] = molecular target: BDNF/NT-3 growth factors receptor (Homo sapiens, UniProt Q16620); experiment: Inhibition of partial length human TRKB expressed in mammalian system
Chain of BDNF/NT-3 growth factors receptor (Q16620 whole entry): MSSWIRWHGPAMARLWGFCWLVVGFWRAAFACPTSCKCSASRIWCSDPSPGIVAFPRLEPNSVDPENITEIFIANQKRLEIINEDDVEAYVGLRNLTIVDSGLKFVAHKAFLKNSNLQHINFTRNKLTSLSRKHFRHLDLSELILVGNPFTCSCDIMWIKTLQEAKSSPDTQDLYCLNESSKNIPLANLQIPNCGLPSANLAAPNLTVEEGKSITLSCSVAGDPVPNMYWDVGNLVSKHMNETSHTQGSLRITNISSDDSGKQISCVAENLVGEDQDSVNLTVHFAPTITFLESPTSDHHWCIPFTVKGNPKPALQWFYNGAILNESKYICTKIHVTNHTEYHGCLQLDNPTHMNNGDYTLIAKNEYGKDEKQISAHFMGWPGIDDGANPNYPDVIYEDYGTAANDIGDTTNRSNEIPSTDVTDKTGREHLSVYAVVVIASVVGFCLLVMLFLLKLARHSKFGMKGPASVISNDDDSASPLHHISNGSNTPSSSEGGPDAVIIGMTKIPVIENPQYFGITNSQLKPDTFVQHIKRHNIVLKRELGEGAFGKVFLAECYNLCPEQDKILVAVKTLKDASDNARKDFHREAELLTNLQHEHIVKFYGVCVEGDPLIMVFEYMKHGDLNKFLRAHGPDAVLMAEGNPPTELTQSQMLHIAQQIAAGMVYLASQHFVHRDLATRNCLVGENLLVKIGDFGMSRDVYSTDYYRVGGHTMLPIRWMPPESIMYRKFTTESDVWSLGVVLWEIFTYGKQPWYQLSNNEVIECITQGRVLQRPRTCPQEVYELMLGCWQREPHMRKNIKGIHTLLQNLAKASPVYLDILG

[24] = AUC in cynomolgus monkey plasma at 2 mg/kg, administered through oral gavage after 0.25 to 48 hrs by LC/MS/MS analysis; type: ADME, organism-based, Macaca fascicularis; set-up: time upper 48 hr, dose 2 mg/kg, time lower 0.25 hr, route oral
[25] = Tmax in Sprague-Dawley rat plasma at 5 mg/kg, administered through oral gavage by LC/MS/MS analysis; type: ADME, organism-based
[26] = Tmax in mouse plasma at 5 mg/kg, administered through oral gavage after 0.25 to 24 hrs by LC/MS/MS analysis; type: ADME, organism-based
[27] = Cmax in Beagle dog plasma at 2 mg/kg, administered through oral gavage after 0.25 to 48 hrs by LC/MS/MS analysis; type: ADME, organism-based, Canis lupus familiaris; set-up: dose 2 mg/kg, route oral
[28] = Half life in mouse plasma at 2 mg/kg, iv through bolus administration after 0.05 to 24 hrs by LC/MS/MS analysis; type: ADME, organism-based
[29] = Volume of distribution in steady state in mouse at 2 mg/kg, iv through bolus administration after 0.05 to 24 hrs by LC/MS/MS analysis; type: ADME, organism-based; conditions: in vivo, read-out: Vdss
[30] = Aqueous solubility of the compound; type: physicochemical; conditions: aqueous medium
[31] = tested on: Mus musculus; experiment: Antiarthritic activity in DBA/1 mouse model of collagen-induced arthritis inflammation assessed as reduction of disease severity at 30 mg/kg, qd administered through oral gavage dosed after day 21 booster immunization; type: functional, organism-based
[32] = Half life in Beagle dog plasma at 2 mg/kg, iv through bolus administration after 0.167 to 48 hrs by LC/MS/MS analysis; type: ADME, organism-based, Canis lupus familiaris
[33] = molecular target: Cytochrome P450 2D6 (Homo sapiens, UniProt P10635); experiment: Inhibition of human liver microsomes CYP2D6 after 30 mins in presence of NADPH; type: ADME
Chain of Cytochrome P450 2D6 (P10635 whole entry): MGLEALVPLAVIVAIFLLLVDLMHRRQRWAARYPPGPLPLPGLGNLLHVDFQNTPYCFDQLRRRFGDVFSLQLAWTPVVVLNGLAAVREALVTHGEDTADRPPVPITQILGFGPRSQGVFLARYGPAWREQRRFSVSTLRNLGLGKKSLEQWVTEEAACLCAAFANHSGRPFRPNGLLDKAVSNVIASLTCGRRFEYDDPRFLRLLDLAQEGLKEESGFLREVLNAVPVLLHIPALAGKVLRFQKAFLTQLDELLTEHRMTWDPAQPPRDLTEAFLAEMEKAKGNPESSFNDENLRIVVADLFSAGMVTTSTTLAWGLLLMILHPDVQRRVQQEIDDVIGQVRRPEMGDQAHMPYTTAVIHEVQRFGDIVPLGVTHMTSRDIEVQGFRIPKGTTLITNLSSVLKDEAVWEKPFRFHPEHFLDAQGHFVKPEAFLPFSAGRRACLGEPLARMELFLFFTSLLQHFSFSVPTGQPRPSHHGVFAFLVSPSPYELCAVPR

[34] = Plasma clearance in cynomolgus monkey at 2 mg/kg, iv through bolus administration after 0.167 to 48 hrs by LC/MS/MS analysis; type: ADME, organism-based, Macaca fascicularis
[35] = tested on: Mus musculus; experiment: Antiarthritic activity in DBA/1 mouse model of collagen-induced arthritis inflammation assessed as protection against pitting dosed daily and orally beginning on day of primary immunization by microcomputed tomography imaging analysis; type: functional, organism-based

Cc1c(-c2ccc(C(N)=O)c3[nH]c4cc(C(C)(C)O)ccc4c23)cccc1-n1cnc2ccccc2c1=O
Tmax [1]: 1.6 h | IC50 [2]: 0.096 µM | Activity [3]: 40% | Cmax [4]: 2 µM | IC50 [5]: 0.02 µM | Time [6]: 12 h | IC50 [7]: 2.06 µM | AUC(0-t) at 24 h [8]: 80 µM·h | Vd [9]: 2.6 L/kg | Time [10]: 5 h | clearance [11]: 0.222 L/h/kg | Time [12]: 20 h | Activity [13]: Dose-dependent effect | Cmax [14]: 4.8 µM | Activity [15]: Active | IC50 [16]: > 8 µM | Activity [17]: Active | half-life [18]: 5.1 h | Activity [19]: Active | Cmax [20]: 8.96 µM | IC50 [21]: > 8 µM | IC50 [22]: 0.16 µM | IC50 [23]: 0.1 µM | AUC [24]: 32 µM·h | Tmax [25]: 5 h | Tmax [26]: 3 h | Cmax [27]: 1.2 µM | half-life [28]: 4 h | Vd [29]: 1.7 L/kg | solubility [30]: < 1 µg/mL | Activity [31]: Active | half-life [32]: 10.4 h | IC50 [33]: > 40 µM | clearance [34]: 0.126 L/h/kg | Activity [35]: Dose-dependent effect
